Test results: PMC3276691 (Journal of Medicinal Chemistry, 2012)

What was measured:
TLR8 [1] = assay: Inhibition of TLR8-mediated cytokine and chemokine production in hPBMCs; format: cell-based, human; settings: 12 h, proinflammatory cytokines (Fig. 4)
[2] = test system: human peripheral blood mononuclear cells; assay: IFN-α induction in human PBMCs; format: cell-based; settings: hPBMCs, 12 h, graded concentrations
Summary of the method: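 PBMCs from healthy donors, isolated by Ficoll-Hypaque gradient centrifugation and stimulated with graded concentrations of test compound for 12 h. Supernatants collected by centrifugation and diluted 1:20. IFN-α measured in triplicate by high-sensitivity human IFN-α-specific ELISA.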

TLR8 [3] = assay: Schild plot analysis of inhibition of TLR8-induced activation; format: cell-based, human; settings: CL075 TLR8-specific agonist, checker-board format
TLR7 [4] = assay: Schild plot analysis of inhibition of TLR7-induced activation; format: cell-based, human; settings: imidazoquinoline TLR7-specific agonist, checker-board format
TLR7 [5] = assay: Inhibition of TLR7-mediated cytokine and chemokine production in hPBMCs; format: cell-based; settings: Homo sapiens, 12 h, read-out: IC50, inhibition of TLR7-induced cytokine and chemokine release

Compound	Inhibition of TNF-α and IL-1β production (TLR8 [1])	IFN-α induction [2]	Schild plot slope, TLR8 inhibition (TLR8 [3])	Schild plot slope, TLR7 inhibition (TLR7 [4])	IC50 (TLR7 [5])
CCN(CC)CCCC(C)Nc1ccnc2cc(Cl)ccc12 (stereo not drawn) [Chloroquine, chloroquine, reference compound]	feeble inhibitor				
CCCCc1nc2c(N)nc3ccccc3c2n1Cc1ccc(CNC(=O)CCCCCCCCCCC(=O)NCc2ccc(Cn3c(CCCC)nc4c(N)nc5ccccc5c43)cc2)cc1 [Compound 10c]		most potent			
Nc1nc2ccccc2c2c1nc(CCCc1nc3c(N)nc4ccccc4c3n1Cc1ccccc1)n2Cc1ccccc1 [Compound 4a, 2,2′-(propane-1,3-diyl)bis(1-benzyl-1H-imidazo[4,5-c]quinolin-4-amine)]	potently inhibits		0.51	1.12	50 to 300 nM
